Bioassay records: PubChem, several laboratories
SR-BI HDL uptake: inhibitors of mouse SR-BI mediated HDL lipid uptake. Q61009. ldlA[mSR-BI] CHO cells, DiI-HDL uptake fluorescence, 3 h. inhibition, % at 12.5 µM. 0.96% of 320,000 active. AID 488896;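 active means mean replicate inhibition of at least 70% and a set share of replicates each scoring 70 or more; inconclusive means meets just one of the two criteria; inactive means fails both criteria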
Target sequence (Q61009 whole entry, looked up): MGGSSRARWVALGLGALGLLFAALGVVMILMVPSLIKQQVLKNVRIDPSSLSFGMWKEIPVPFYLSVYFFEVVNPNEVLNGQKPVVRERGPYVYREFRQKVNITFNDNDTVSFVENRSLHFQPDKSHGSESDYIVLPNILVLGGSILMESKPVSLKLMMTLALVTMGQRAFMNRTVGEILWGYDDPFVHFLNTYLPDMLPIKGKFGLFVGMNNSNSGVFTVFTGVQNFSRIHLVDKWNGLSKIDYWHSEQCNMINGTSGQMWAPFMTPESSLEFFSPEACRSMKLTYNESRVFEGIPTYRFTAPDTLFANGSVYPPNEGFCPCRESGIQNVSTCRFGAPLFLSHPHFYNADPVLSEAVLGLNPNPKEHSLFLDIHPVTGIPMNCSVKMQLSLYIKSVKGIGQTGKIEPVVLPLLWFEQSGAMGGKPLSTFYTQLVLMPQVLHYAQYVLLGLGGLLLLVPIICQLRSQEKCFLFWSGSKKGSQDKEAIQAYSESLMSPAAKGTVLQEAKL
CR mimetic SO: lowers age-related superoxide in aged yeast cells; S. cerevisiae aged cells, superoxide DHE fluorescence; hits give low values; 0.18% of 330,000 active; AID 2690; superoxide response (% of plate mean), % at 10 µM;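 active means superoxide response under a set limit, about three screen SD below normal, cut at about 65% in these data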;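 further: yeast aged for seven days with compound at 30 °C before DHE staining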
AHR activator: human AHR activation | P35869 | AHR-responsive luciferase reporter cells, luminescence | activation, % at 5 µM | 2.5% of 320,000 active; in the data active means activation above about 47%
SMARCA2 activ: activators of SMARCA2 function; AID 652017; MG213 cells, MMTV-luciferase reporter, dexamethasone, overnight; activation, % at 9.1 µM; 1% of 370,000 active; in the data active means activation above about 7.8%
SR-BI uptake up: activators of SR-BI mediated HDL lipid uptake. CHO ldlA[mSR-BI] cells, DiI-HDL uptake fluorescence, 3 h; 100 = double the neutral-control signal. activation, % at 12.5 µM. 0.096% of 320,000 active;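 active means mean replicate activation of at least 60% and every replicate at or above 60%; inconclusive means mean or all-replicate condition met, but not both; inactive means mean below 60% and not all replicates reaching 60%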
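system = CHO ldlA[mSR-BI] cells, LDL receptor-null, SR-BI overexpressing | medium = Ham's F12 with 0.5% BSA, HEPES 25 mM, pH 7.4 | probe or stimulus = DiI-HDL 10 µg/mL | compound dosing = single-point compound dose | incubation = compound exposure 3 h, 37 °C | technique = DiI fluorescence, bottom read | read-out = cell-associated DiI fluorescence as measure of HDL uptake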
Hep lipid drop: hepatic lipid droplet formation modulation | AML12 mouse hepatocytes, oleate lipid droplets, BODIPY imaging | inhibition, % at 6.5 µM | 0.4% of 240,000 active | AID 1656;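 active means lipid droplet intensity inhibited by at least 50%, with more than 500 cells counted; inconclusive means wells with under 300 cells, treated as cytotoxic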
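Technique: fluorescence imaging, 20x objective, two fields per well / Assay system: AML12 hepatocytes (mouse) / Measure: % inhibition of lipid droplet signal / Doses: 6.5 µM single-point dosing / Incubation: overnight exposure / Reagent: 100 µM oleic acid challenge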
Lipid drop inh: confirmation of inhibitors of hepatic lipid droplet formation; shares compounds with Hep lipid drop; AML12 mouse hepatocytes, BODIPY lipid droplet imaging; droplets induced with 100 µM oleic acid; 65% of 870 active; inhibition, % at 5.2 µM;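 active means inhibition of lipid droplet metric at least 50%, with more than 300 cells in each of four replicates; inconclusive means wells under 300 cells, flagged as toxic or low count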
AML12 cytotox: toxic to AML12 mouse hepatocytes in counter-screen; shares compounds with Hep lipid drop; 3% of 870 active; z-score at 5 µM; DAPI nuclear morphology cytotoxicity imaging; hits give high values; cells fed 100 µM oleate overnight; in the data active means z-score above about 6.3;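 further: compound exposure lasted overnight at 37 °C before fixation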
AML12 tox ATP: AML12 hepatocyte cytotoxicity, confirmed; shares compounds with Hep lipid drop; AML12 mouse hepatocyte viability, ATP luminescence; cells loaded with 100 µM oleic acid; cytotoxicity, % at 50 µM; 530 tested, under 10 active; AID 463219;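 active means cytotoxicity above 50% in each of four replicates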;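 further: compound exposure lasted overnight at 37 °C before the ATP read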
A number is an active result; i = inactive; ? = inconclusive; nt = not tested or not shown. Most compounds without a hit are left out; they make up all but 4.3% or so of the library.

SMILES	SR-BI HDL uptake	CR mimetic SO	AHR activator	SMARCA2 activ	SR-BI uptake up	Hep lipid drop	Lipid drop inh	AML12 cytotox	AML12 tox ATP
COc1ccc(C(C)=NNC(=O)c2cccc(S(=O)(=O)N3CCCC3)c2)cc1	i	i	i	i	i	nt	nt	nt	nt
CCC(C)(C)NC(=O)C(c1sccc1C)N(Cc1ccco1)C(=O)c1csnn1 (configuration not stated)	i	i	i	i	i	57.5	69.8	i	i
COc1ccc(C(=O)CSc2nnc(CC(=O)Nc3ccccc3OC)n2C)cc1	i	i	i	i	i	59.1	i	i	i
Nc1ncnc2c1ncn2[C@@H]1O[C@H](C(=O)N[C@@H](CCc2ccccc2)C(=O)N2CCN(CC(=O)N3CCCC3)CC2)[C@@H](O)[C@H]1O	nt	nt	nt	i	nt	nt	nt	nt	nt
C=CCN(CC#Cc1ccc(C(F)(F)F)cc1)Cc1ccc(OC)cc1OC	nt	nt	nt	i	nt	nt	nt	nt	nt
Cc1cccc(C(C(=O)NC2CCCC2)N(C(=O)c2csnn2)C2CCCC2)c1 (configuration not stated)	i	i	i	i	i	77.4	73.7	i	i
CC(=O)CC[C@H]1CC[C@]2(CCCN(C(=O)c3ccccc3)C2)O1	nt	nt	nt	i	nt	nt	nt	nt	nt
CC(=O)N(Cc1ccccc1)c1nccs1	nt	nt	nt	i	nt	nt	nt	nt	nt
C/C(C=NNC(=O)CSc1nnc(-c2ccccc2)n1-c1ccc(C)cc1)=C\c1ccco1	nt	nt	nt	i	nt	nt	nt	nt	nt
Cc1cccc(Nc2ncnc3ccccc23)c1	i	i	i	i	i	65.8	53.3	13.5	nt
CS(=O)(=O)N(CC(=O)Nc1ccccc1Br)Cc1ccccc1	i	i	i	i	i	56.2	66.7	i	i
CCOc1ccccc1NC(=O)CSCC(=O)Nc1ccccc1	i	i	i	i	i	57.3	96.0	i	i
Cc1ccc(-c2nnc(SCC(=O)Nc3ccc(OCc4ccccc4)cc3)n2-c2ccc(Cl)cc2)cc1	nt	nt	nt	i	nt	nt	nt	nt	nt
CCOc1cc(CNC(=O)CCCn2c(=O)c3cccn3c3cccnc32)cc(OCC)c1OCC	i	i	i	i	i	92.3	107.4	i	i
CCOc1ccc(CCNC(=O)c2nnc(Cc3ccc(F)cc3)o2)cc1OCC	i	i	i	i	i	101.6	106.0	i	i
Cc1ccccc1N/C(=N/S(=O)(=O)c1ccccc1)c1ccc(F)cc1	nt	i	i	i	nt	54.4	i	i	nt
CCN(CC)C(=O)Cn1cc(C(=O)C(=O)NCCCN2CCOCC2)c2ccccc21	i	i	i	i	nt	i	nt	nt	nt
O=C(CN1C(=O)NC2(CCOc3ccccc32)C1=O)c1ccc(Br)cc1 (configuration not stated)	i	i	i	i	i	65.8	101.6	i	i
C=C(C)C(=O)N1CC2(CC(c3cccc(NC(=O)/C=C\C=C/C)c3)=NO2)C[C@H]1C(N)=O (some centres not stated)	i	i	i	i	i	54.0	i	i	nt
COC(=O)c1ccccc1NC(=O)c1cccc(NC(=O)c2ccc(Br)o2)c1C	i	i	i	i	i	61.6	96.0	i	i
Cn1c(=O)c(C(=O)COC(=O)c2cc(C3CC3)nc3ccccc23)c(N)n(Cc2ccccc2)c1=O	nt	i	i	i	nt	55	82	i	nt
C=CS(=O)(=O)N(Cc1ccc(F)cc1)C(=C)C(=O)OC	nt	nt	nt	i	nt	nt	nt	nt	nt
COC(=O)[C@]12C[C@H](CC(=O)NCCC(C)C)C(=O)N(Cc3ccc4c(c3)OCO4)C1=C[C@H](C(C)(C)C)O[C@@H]2C	nt	nt	nt	i	nt	nt	nt	nt	nt
Cc1ccc(-c2c(C(=O)NC(C)C)oc(=O)c3ccccc23)cc1	i	i	i	i	i	53.4	i	i	nt
CN1C(=O)[C@H]2[C@@H](C3CC3)N3C(=O)CN(Cc4ccccn4)C(=O)[C@@]3(Cc3ccccc3)[C@H]2C1=O	i	i	i	i	i	60	i	i	nt
SMILES	SR-BI HDL uptake	CR mimetic SO	AHR activator	SMARCA2 activ	SR-BI uptake up	Hep lipid drop	Lipid drop inh	AML12 cytotox	AML12 tox ATP
COc1ccccc1Nc1ccc(NC(=O)c2cccc([N+](=O)[O-])c2C)cc1	83.5	i	i	i	i	97.1	99.1	i	i
COc1ccc(C[C@H]2CN3C(=NC[C@H]3Cc3ccccc3)N2CCNC(=O)c2ccc(C)c(Br)c2)cc1	i	i	i	nt	i	54.2	i	i	nt
CCOc1ccc(C(=O)NCCNC(=O)c2ccc(OCC)cc2)cc1	i	i	i	i	i	85.7	96.0	i	i
O=C(O)/C=C/c1cnc2ccccc2n1	i	i	i	i	i	i	nt	nt	nt
COc1cccc(-c2cn(-c3cccc(C(F)(F)F)c3)c(=S)[nH]2)c1	i	i	nt	i	i	59.3	i	i	nt
C=CCC(NCc1ccco1)c1ccc(OC)cc1OC (configuration not stated)	nt	i	i	nt	nt	i	nt	nt	nt
CCOc1ccc(CCNC(=O)c2cc(-c3ccccc3)c(N3CCOCC3)s2)cc1OCC	i	i	i	i	i	100	112	i	i
Cc1cc(N2CCNC[C@H]2C)ccc1N1C[C@@H](C)O[C@@H](C)C1	nt	nt	nt	i	nt	nt	nt	nt	nt
Cc1ccc(NC(=O)N2CCC(C(=O)c3ccc(F)cc3)CC2)cc1	i	i	i	i	i	82.6	95.5	i	i
COc1cc(NC(=O)c2oc3ccccc3c2C)ccc1NC(=O)c1ccco1	i	i	i	i	i	102.0	110.6	i	i
CN=c1scc(-c2ccc([N+](=O)[O-])cc2)n1/N=C/c1ccco1	i	i	i	i	i	i	nt	nt	nt
Cc1ccc(Cn2nc(C)c(NC(=O)C3(C)CC3(Br)Br)c2C)cc1 (configuration not stated)	i	i	i	i	i	64.0	67.7	i	i
CC(C)(C)c1cc(NC(=O)Nc2ccc(Br)cc2Cl)no1	i	i	i	i	i	i	nt	nt	nt
C=CCN1[C@@H](CC(C)C)COc2cc(N3CCSCC3)ccc2S1(=O)=O	nt	nt	nt	i	nt	nt	nt	nt	nt
Cc1cccc(NC(=O)c2ccc(Cl)c(NC(=O)c3ccncc3)c2)c1C	i	i	i	i	i	i	nt	nt	nt
